Measurements from ChEMBL document CHEMBL1144035, “Synthesis, cytostatic and anti-HCV activity of 6-(N-substituted aminomethyl)-, 6-(O-substituted hydroxymethyl)- and 6-(S-substituted sulfanylmethyl)purine nucleosides” (Bioorg Med Chem, 2008).
Calls of active or inactive are those of the source. The calls are words filed in the database; no cut-off is given here.

Columns and labels:
L1210 = experiment: Cytostatic activity in mouse L1210 cells assessed as inhibition of cell growth after 72 hrs; format: functional, cell-based; settings: for IC50: L1210, 72 h
Procedure, shortened: (§1)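 Cultures from ATCC lines: mouse leukaemia L1210 (CCL 219), human promyelocytic leukaemia HL60 (CCL 240) and human T-lymphoblastoid CCRF-CEM (CCL 119). Growth inhibition was estimated from the cell count in a haematological analyzer (haemocytometer).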

CCRF-CEM [1] = experiment: Cytostatic activity in human CCRF-CEM cells assessed as inhibition of cell growth after 72 hrs; format: functional, cell-based; procedure, shortened: as §1
HeLa = experiment: Cytostatic activity in human HeLa S3 cells assessed as inhibition of cell growth after 48 hrs by XTT assay; format: functional, cell-based
Hepatitis C virus = experiment: Antiviral activity against Hepatitis C virus 1b after 3 days; format: functional, organism-based, Hepacivirus hominis; settings: genotype 1b, 72 h
[2] = Cytotoxicity against human Huh7 cells after 3 days by MTT method; format: functional; settings: Huh-7, 72 h
Procedure, shortened: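 Cellular toxicity was read by MTT in Huh-7 cells carrying the con-1 HCV replicon, in duplicate (N = 2).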

MT4 = experiment: Cytotoxicity against human MT4 cells after 4 days; format: functional; settings: MT4, 96 h
Procedure, shortened: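 Cellular toxicity was measured in MT-4 cells, N = 2.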

HL-60 [3] = experiment: Cytostatic activity in human HL60 cells assessed as inhibition of cell growth after 72 hrs; format: functional, cell-based; settings: for IC50: HL-60, 72 h; procedure, shortened: as §1
HL-60 [4] = experiment: Cytostatic activity in human HL60 cells assessed as inhibition of cell growth after 72 hrs by XTT assay; format: functional, cell-based; settings: HL-60, 72 h
CCRF-CEM [5] = experiment: Cytostatic activity in human CCRF-CEM cells assessed as inhibition of cell growth after 72 hrs by XTT assay; format: functional, cell-based
HL-60 [6] = experiment: Cell cycle arrest in human HL60 cells by accumulation at G1 phase after 72 hrs by flow cytometry; format: functional, cell-based
HL-60 [7] = experiment: Cell cycle arrest in human HL60 cells by depletion of cells at S phase after 72 hrs by flow cytometry; format: functional, cell-based
HL-60 [8] = experiment: Cell cycle arrest in human HL60 cells by accumulation at G1 phase at 1 umol/L by flow cytometry relative to control; format: functional
Procedure, shortened: (§2)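 HL-60 cells exposed to compound for 72 h at the single concentration in the line; the cell-cycle phase fraction is reported as a change relative to untreated control cells.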

HL-60 [9] = experiment: Cell cycle arrest in human HL60 cells by accumulation at S phase at 1 umol/L by flow cytometry relative to control; format: functional; procedure, shortened: as §2
HL-60 [10] = experiment: Cell cycle arrest in human HL60 cells by accumulation at G2/M phase at 1 umol/L by flow cytometry relative to control; format: functional; procedure, shortened: as §2
HL-60 [11] = experiment: Cell cycle arrest in human HL60 cells by accumulation at G1 phase at 2.5 umol/L after 72 hrs by flow cytometry; format: functional
HL-60 [12] = experiment: Cell cycle arrest in human HL60 cells by accumulation at S phase at 2.5 umol/L after 72 hrs by flow cytometry; format: functional
HL-60 [13] = experiment: Cell cycle arrest in human HL60 cells by accumulation at G2/M phase at 2.5 umol/L after 72 hrs by flow cytometry; format: functional
HL-60 [14] = experiment: Cell cycle arrest in human HL60 cells by accumulation at G1 phase at 5 umol/L after 72 hrs by flow cytometry; format: functional
HL-60 [15] = experiment: Cell cycle arrest in human HL60 cells by accumulation at S phase at 5 umol/L after 72 hrs by flow cytometry; format: functional
HL-60 [16] = experiment: Cell cycle arrest in human HL60 cells by accumulation at G2/M phase at 5 umol/L after 72 hrs by flow cytometry; format: functional
HL-60 [17] = experiment: Cell cycle arrest in human HL60 cells by accumulation at G1 phase at 1 umol/L after 72 hrs by flow cytometry; format: functional
HL-60 [18] = experiment: Cell cycle arrest in human HL60 cells by accumulation at S phase at 1 umol/L after 72 hrs by flow cytometry; format: functional
HL-60 [19] = experiment: Cell cycle arrest in human HL60 cells by accumulation at G2/M phase at 1 umol/L after 72 hrs by flow cytometry; format: functional
HL-60 [20] = experiment: Cell cycle arrest in human HL60 cells by accumulation at G1 phase at 22.5 umol/L by flow cytometry relative to control; format: functional; procedure, shortened: as §2
HL-60 [21] = experiment: Cell cycle arrest in human HL60 cells by accumulation at S phase at 22.5 umol/L by flow cytometry relative to control; format: functional; procedure, shortened: as §2
HL-60 [22] = experiment: Cell cycle arrest in human HL60 cells by accumulation at G2/M phase at 22.5 umol/L by flow cytometry relative to control; format: functional; procedure, shortened: as §2
HL-60 [23] = experiment: Cell cycle arrest in human HL60 cells by accumulation at G1 phase at 3 umol/L by flow cytometry relative to control; format: functional; procedure, shortened: as §2
HL-60 [24] = experiment: Cell cycle arrest in human HL60 cells by accumulation at S phase at 3 umol/L by flow cytometry relative to control; format: functional; procedure, shortened: as §2
HL-60 [25] = experiment: Cell cycle arrest in human HL60 cells by accumulation at G2/M phase at 3 umol/L by flow cytometry relative to control; format: functional; procedure, shortened: as §2

EC50 (Hepatitis C virus) [µM] | IC50 (HL-60 [4]) [µM] | IC50 (CCRF-CEM [1]) [µM] | IC50 (CCRF-CEM [5]) [µM] | IC50 (HL-60 [3]) [µM] | SMILES | Activity (L1210) | Activity (CCRF-CEM [1]) | Activity (HeLa) | CC50 [2] [µM] | CC50 (MT4) [µM] | Activity (HL-60 [3]) | also measured
20 | – | – | – | – | CC(=O)N(Cc1ncnc2c1ncn2[C@H]1C[C@H](O)[C@@H](CO)O1)C1CCCCC1 | inactive | inactive | inactive | > 100 | > 100 | inactive | –
13 | 1.68 | 6 | 1.14 | 13 | COCc1ncnc2c1ncn2[C@@H]1O[C@H](CO)[C@@H](O)[C@H]1O | inactive | – | inactive | > 100 | – | – | Activity (HL-60 [6]): Active; Activity (HL-60 [7]): Active
44 | – | – | – | – | OC[C@H]1O[C@@H](n2cnc3c(CSc4ccccn4)ncnc32)[C@H](O)[C@@H]1O | inactive | inactive | inactive | > 100 | > 100 | inactive | –
6 | 0.78 | 0.39 | 0.34 | 1.88 | [N-]=[N+]=NCc1ncnc2c1ncn2[C@@H]1O[C@H](CO)[C@@H](O)[C@H]1O | – | – | inactive | > 250 | 32 | – | IC50 (L1210): 1.59 µM; Activity (HL-60 [8]): 1.57%; Activity (HL-60 [9]): 0.63%; Activity (HL-60 [10]): 1.3%; Activity (HL-60 [11]): 33%; Activity (HL-60 [12]): 59%; Activity (HL-60 [13]): 8%; Activity (HL-60 [14]): 24%; Activity (HL-60 [15]): 69%; Activity (HL-60 [16]): 8%; Activity (HL-60 [6]): Active; Activity (HL-60 [7]): Active; Activity (HL-60 [17]): 54%; Activity (HL-60 [18]): 37%; Activity (HL-60 [19]): 10%
39 | 1.2 | – | – | 3.5 | OC[C@H]1O[C@@H](n2cnc3c(CS)ncnc32)[C@H](O)[C@@H]1O | inactive | inactive | inactive | 54 | – | – | –
46 | – | – | – | – | OCCSCc1ncnc2c1ncn2[C@@H]1O[C@H](CO)[C@@H](O)[C@H]1O | inactive | inactive | inactive | > 100 | > 100 | inactive | –
7.6 | 9.1 | 3.4 | 1.96 | 5.7 | OC[C@H]1O[C@@H](n2cnc3c(Cn4ccc5ccccc54)ncnc32)[C@H](O)[C@@H]1O | inactive | – | inactive | > 250 | 45 | – | –
> 100 | 19.2 | 9.2 | 4.65 | 10.7 | OC[C@H]1O[C@@H](n2cnc3c(CSCc4ccccc4)ncnc32)[C@H](O)[C@@H]1O | inactive | – | inactive | > 100 | – | – | Activity (HL-60 [20]): 1.99%; Activity (HL-60 [21]): 0.43%; Activity (HL-60 [22]): 0.88%; Activity (HL-60 [6]): Active
9 | 2.4 | 20.3 | – | 5.6 | CN(Cc1ccccc1)Cc1ncnc2c1ncn2[C@@H]1O[C@H](CO)[C@@H](O)[C@H]1O | – | – | inactive | 9 | – | – | IC50 (L1210): 4.8 µM
> 100 | – | – | – | – | OC[C@H]1O[C@@H](n2cnc3c(CSc4ccccc4)ncnc32)[C@H](O)[C@@H]1O | inactive | inactive | inactive | > 100 | – | inactive | –
62 | – | – | – | – | OC[C@H]1O[C@@H](n2cnc3c(Cn4cccn4)ncnc32)[C@H](O)[C@@H]1O | inactive | inactive | inactive | > 250 | 48 | inactive | –
7 | 3.12 | 19.6 | – | 5.2 | OC[C@H]1O[C@@H](n2cnc3c(CN4CCSC4)ncnc32)[C@H](O)[C@@H]1O | – | – | inactive | 21 | – | – | IC50 (L1210): 7.8 µM
> 250 | 14.3 | 16.6 | 10.8 | 12 | OC[C@H]1O[C@@H](n2cnc3c(COc4ccccn4)ncnc32)[C@H](O)[C@@H]1O | inactive | – | inactive | > 250 | – | – | –
10 | 5 | 15 | 3.2 | 13.4 | CSCc1ncnc2c1ncn2[C@@H]1O[C@H](CO)[C@@H](O)[C@H]1O | – | – | inactive | > 100 | 32 | – | IC50 (L1210): > 30 µM
186 | – | – | – | 13 | OC[C@H]1O[C@@H](n2cnc3c(CN4CCOCC4)ncnc32)[C@H](O)[C@@H]1O | inactive | inactive | inactive | > 250 | – | – | –
65 | 11.4 | 18 | 10.3 | 6.6 | CC(=O)NNCc1ncnc2c1ncn2[C@@H]1O[C@H](CO)[C@@H](O)[C@H]1O | inactive | – | inactive | > 250 | – | – | –
21 | 3.4 | – | – | 4 | CN(Cc1ncnc2c1ncn2[C@@H]1O[C@H](CO)[C@@H](O)[C@H]1O)c1ccccc1 | inactive | inactive | inactive | 21 | – | – | Activity (HL-60 [23]): 1.12%; Activity (HL-60 [24]): 0.87%; Activity (HL-60 [25]): 1.08%
15 | 4.37 | 6.7 | 3.72 | 14.7 | OCCN(CCO)Cc1ncnc2c1ncn2[C@@H]1O[C@H](CO)[C@@H](O)[C@H]1O | – | – | inactive | 10 | – | – | IC50 (L1210): 14.3 µM; Activity (HL-60 [6]): Active; Activity (HL-60 [7]): Active
> 100 | – | – | – | – | O=C(O)CSCc1ncnc2c1ncn2[C@@H]1O[C@H](CO)[C@@H](O)[C@H]1O | inactive | inactive | inactive | > 100 | – | inactive | –
> 100 | – | – | – | – | O=c1ccn(Cc2ncnc3c2ncn3[C@@H]2O[C@H](CO)[C@@H](O)[C@H]2O)cc1 | inactive | inactive | inactive | > 100 | – | inactive | –
